MEKK3 PB1 HTS: raises or lowers MEK5 binding to the human MEKK3 PB1 domain; Q99759; bead-based flow cytometry, Alexa488-MEK5 binding to MEKK3; actives lie on both sides; 0 = blocked by unlabeled MEK5, 100 = vehicle; binding response (% of control), % at 10 µM; actives 1.4% (n = 290,000);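 active = binding response more than 3 SD above or below the average of its plate-row segment, actives on both sides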;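 note: Alexa488 bead fluorescence after subtracting the streptavidin-only scavenger bead signal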
Target sequence (Q99759 whole entry, looked up, the tested form may be a part): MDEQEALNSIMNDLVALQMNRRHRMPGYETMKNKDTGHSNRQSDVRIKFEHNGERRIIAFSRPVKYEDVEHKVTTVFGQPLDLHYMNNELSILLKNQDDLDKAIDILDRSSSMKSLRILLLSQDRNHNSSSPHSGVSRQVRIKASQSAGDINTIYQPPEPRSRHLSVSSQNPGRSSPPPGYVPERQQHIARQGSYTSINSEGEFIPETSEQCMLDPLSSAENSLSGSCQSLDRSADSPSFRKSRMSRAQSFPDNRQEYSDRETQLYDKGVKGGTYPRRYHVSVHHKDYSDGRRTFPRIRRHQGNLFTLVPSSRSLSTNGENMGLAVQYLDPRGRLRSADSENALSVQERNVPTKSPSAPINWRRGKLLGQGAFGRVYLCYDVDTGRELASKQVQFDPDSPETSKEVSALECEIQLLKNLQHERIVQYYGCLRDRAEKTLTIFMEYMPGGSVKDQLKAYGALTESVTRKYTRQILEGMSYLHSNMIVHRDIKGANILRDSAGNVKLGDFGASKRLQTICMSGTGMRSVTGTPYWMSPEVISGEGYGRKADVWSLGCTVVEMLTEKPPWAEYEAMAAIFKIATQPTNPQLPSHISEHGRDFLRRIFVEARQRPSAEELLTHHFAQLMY
MEKK2mut PB1 HTS: signal of MEK5 binding to mutant human MEKK2 PB1 domain; bead flow cytometry, Alexa488-MEK5 binding to MEKK2 mutant; percent response, % at 10 µM; actives 0.35% (n = 290,000); in the data active = percent response above about 24%, passing the limit was not always enough
Apaf-1 inh: inhibitors of human Apaf-1 apoptosome | O14727 | AID 489030 | inhibition, % at 20 µM | actives 0.71% (n = 330,000) | reconstituted apoptosome caspase-3 activity, DEVD-Rh110 fluorescence; active = inhibition of at least 40% at 20 µM
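Material: reconstituted apoptosome with Apaf-1, cytochrome c, caspase-9, procaspase-3, dATP; medium: pH 7.5 Hepes buffer with CHAPS, BSA, DTT; also added: cytochrome c and DEVD-Rh110 substrate; timing: 30 min plus 50 min, RT; signal: Rh110 fluorescence intensity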
UBC13 inh: blocks human UBC13 polyubiquitin chain formation | P61088 | actives 0.47% (n = 330,000) | inhibition, % at 20 µM | TR-FRET | AID 485273; in the data active = inhibition above about 45%, passing the limit was not always enough
Target sequence (P61088 whole entry, looked up): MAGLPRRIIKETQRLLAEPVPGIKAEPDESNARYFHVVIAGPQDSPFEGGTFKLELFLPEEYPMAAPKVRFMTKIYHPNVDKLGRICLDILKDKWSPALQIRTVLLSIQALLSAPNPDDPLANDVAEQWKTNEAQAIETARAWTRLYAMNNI
DSG3 Ab inh: blocks pemphigus antibody binding to human desmoglein-3 | P32926 | DSG3-coupled beads, scFv-anti-DSG3-GFP binding, flow cytometry; hits give low values | binding (percent of control), % at 10 µM | actives 0.48% (n = 310,000) | AID 588358;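 active = binding more than 3 SD below its plate's average and above zero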;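 note: hits lower antibody fragment binding to DSG3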
MEKK2wt PB1 HTS: raises or lowers MEK5 binding to wildtype human MEKK2 PB1 domain | Q9Y2U5 | bead flow cytometry, Alexa488-MEK5 binding to MEKK2 WT; actives lie on both sides | binding response (% of control), % at 10 µM | actives 1.1% (n = 290,000); in the data active = binding response below about 67% or above about 130%
MEKK2wt confirm: raises or lowers MEK5 binding to wildtype human MEKK2, retest. shares compounds with MEKK3 PB1 HTS. bead flow cytometry, Alexa488-MEK5 binding to MEKK2 WT; actives lie on both sides. binding response (% of control), % at 10 µM. actives 2.4% (n = 5,900). AID 1892; in the data active = binding response below about 16% or above about 210%; inactive = in between
MEKK2mut confirm: signal of MEK5 binding to mutant human MEKK2, retest. bead flow cytometry, Alexa488-MEK5 binding to MEKK2 mutant. shares compounds with MEKK3 PB1 HTS. AID 1893. percent response, % at 10 µM. actives 2% (n = 5,900); in the data active = percent response mostly above about 71%, no sharp cut-off; inactive = mostly below about 38%;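 note: higher means compound restores mutant binding toward wildtype level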
MEKK3 confirm: confirmation of inhibitors of MEK5 binding to human MEKK3 | shares compounds with MEKK3 PB1 HTS | binding response (% of control), % at 10 µM | actives 1.8% (n = 5,900) | bead flow cytometry, Alexa488-MEK5 binding to MEKK3; hits give low values;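 active = binding response below 72% of control, or above a set upper limit, though filed actives all read lower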;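 note: lower values mean stronger disruption of MEK5 binding to MEKK3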
Numbers stand for hits; ! = not confirmed by another sample; [ ] = another dose, or the depositor's remark. An excerpt weighted towards active compounds, which were near 3.2% of everything screened.

How did COc1ccc(NC(=O)Nc2cc3oc4ccccc4c3cc2OC)cc1 do in these assays?
Apaf-1 inh: inactive; UBC13 inh: inactive; DSG3 Ab inh: inactive

What do the screens show for `O=C(c1ccoc1)N1CCC2(CC1)Oc1ccc(Cl)cc1C(=O)C21CC(c2ccccc2)=NO1` (stereo unspecified)?
MEKK3 PB1 HTS: 45[inhibitor]; MEKK2mut PB1 HTS: inactive; Apaf-1 inh: inactive; UBC13 inh: inactive; DSG3 Ab inh: inactive; MEKK2wt PB1 HTS: inactive; MEKK2wt confirm: inactive; MEKK2mut confirm: inactive; MEKK3 confirm: inactive

How did Cc1ccc(-n2ncc3c(=O)[nH]c(SCC(=O)N4CCOCC4)nc32)cc1 do in these assays?
Apaf-1 inh: inactive; UBC13 inh: inactive; DSG3 Ab inh: inactive

How did Cc1ccc(S(=O)(=O)N2CCN(S(=O)(=O)c3ccccc3Br)C2=O)cc1 do in these assays?
Apaf-1 inh: inactive; DSG3 Ab inh: inactive

How did Cc1ccc(S(=O)(=O)N2CCN(S(=O)(=O)N3CCCCC3)CC2)c(C)c1 do in these assays?
MEKK3 PB1 HTS: 1.0[inhibitor]; MEKK2mut PB1 HTS: inactive; Apaf-1 inh: inactive; UBC13 inh: inactive; DSG3 Ab inh: inactive; MEKK2wt PB1 HTS: -3.0[inhibitor]; MEKK2wt confirm: inactive; MEKK2mut confirm: inactive; MEKK3 confirm: inactive

Results for COc1ccc(Oc2ccc(C(F)(F)F)cc2NC(=O)c2ccc(F)cc2)cc1 ?
MEKK3 PB1 HTS: 133; MEKK2mut PB1 HTS: inactive; Apaf-1 inh: inactive; UBC13 inh: inactive; DSG3 Ab inh: inactive; MEKK2wt PB1 HTS: inactive; MEKK2wt confirm: inactive; MEKK2mut confirm: inactive; MEKK3 confirm: inactive

Results for C[C@@H]1CNC(=O)c2c(C(=O)N[C@H](C)c3ccccc3)ncn21 ?
DSG3 Ab inh: inactive

What do the screens show for `Fc1ccc(-n2cc(CNCCc3cccnc3)c(-c3ccccc3Cl)n2)cc1`?
MEKK3 PB1 HTS: inactive; MEKK2mut PB1 HTS: 66; Apaf-1 inh: inactive; UBC13 inh: inactive; MEKK2wt PB1 HTS: 221; MEKK2wt confirm: inactive; MEKK2mut confirm: inactive; MEKK3 confirm: inactive

Results for CCOC(=O)N1CCN(C(=O)/C=C/c2ccc(C(C)(C)C)cc2)CC1 ?
MEKK3 PB1 HTS: inactive; MEKK2mut PB1 HTS: inactive; Apaf-1 inh: inactive; UBC13 inh: inactive; DSG3 Ab inh: inactive; MEKK2wt PB1 HTS: inactive

How did NC(=O)NS(=O)(=O)Oc1ccccc1 do in these assays?
MEKK3 PB1 HTS: inactive; MEKK2mut PB1 HTS: inactive; Apaf-1 inh: inactive; UBC13 inh: inactive; DSG3 Ab inh: inactive; MEKK2wt PB1 HTS: inactive

How did CN1CCC2(CC1)N=C(c1ccc(F)cc1)C(=S)N2C(=O)c1ccc(C(C)(C)C)cc1 do in these assays?
MEKK3 PB1 HTS: inactive; MEKK2mut PB1 HTS: inactive; Apaf-1 inh: inactive; UBC13 inh: inactive; DSG3 Ab inh: inactive; MEKK2wt PB1 HTS: 147; MEKK2wt confirm: inactive; MEKK2mut confirm: inactive; MEKK3 confirm: inactive

Results for COC(=O)c1c(C)oc(C)c(C(=O)OC)c1=O ?
MEKK3 PB1 HTS: inactive; MEKK2mut PB1 HTS: inactive; Apaf-1 inh: inactive; UBC13 inh: inactive; DSG3 Ab inh: inactive; MEKK2wt PB1 HTS: inactive

What do the screens show for `COc1c2occc2c(OC(C)=O)c2c(=O)cc(C)oc12`?
MEKK3 PB1 HTS: 80[inhibitor]; MEKK2mut PB1 HTS: 49; Apaf-1 inh: inactive; UBC13 inh: inactive; DSG3 Ab inh: inactive; MEKK2wt PB1 HTS: inactive; MEKK2wt confirm: inactive; MEKK2mut confirm: inactive; MEKK3 confirm: inactive

What do the screens show for `Cc1ccc(C(=O)NCC(=O)OC(C)C(=O)Nc2ccc(N(C)C)cc2)cc1C` (stereo unspecified)?
MEKK3 PB1 HTS: 141; MEKK2mut PB1 HTS: inactive; Apaf-1 inh: inactive; UBC13 inh: inactive; DSG3 Ab inh: inactive; MEKK2wt PB1 HTS: inactive; MEKK2wt confirm: inactive; MEKK2mut confirm: inactive; MEKK3 confirm: inactive

What do the screens show for `COc1cc(CNCc2ccccc2)cc(Cl)c1OC`?
MEKK3 PB1 HTS: inactive; MEKK2mut PB1 HTS: inactive; Apaf-1 inh: inactive; UBC13 inh: inactive; DSG3 Ab inh: inactive; MEKK2wt PB1 HTS: inactive

Results for O=S(=O)(c1c(F)cccc1F)N1CCCC2CCCCC21 (stereo unspecified) ?
Apaf-1 inh: inactive; UBC13 inh: inactive; DSG3 Ab inh: inactive

How did O=C(NNC(=O)C1CC(c2cccs2)=NO1)Nc1ccccc1 (stereo unspecified) do in these assays?
MEKK3 PB1 HTS: inactive; MEKK2mut PB1 HTS: inactive; Apaf-1 inh: inactive; UBC13 inh: inactive; DSG3 Ab inh: inactive; MEKK2wt PB1 HTS: inactive

What do the screens show for `COc1ccc(C(C)NCCC(c2ccc(OC(C)C)cc2)c2ccccc2OC)cc1` (stereo unspecified)?
MEKK3 PB1 HTS: inactive; MEKK2mut PB1 HTS: 45; Apaf-1 inh: inactive; UBC13 inh: inactive; DSG3 Ab inh: inactive; MEKK2wt PB1 HTS: 194; MEKK2wt confirm: inactive; MEKK2mut confirm: inactive; MEKK3 confirm: inactive

How did COc1ccc(CNC(=O)CNS(=O)(=O)c2cccs2)cc1 do in these assays?
MEKK3 PB1 HTS: inactive; MEKK2mut PB1 HTS: inactive; Apaf-1 inh: inactive; UBC13 inh: inactive; DSG3 Ab inh: inactive; MEKK2wt PB1 HTS: inactive

How did COc1ccc(Nc2cc(C)nc3c(C)cccc23)cc1OC do in these assays?
MEKK3 PB1 HTS: inactive; MEKK2mut PB1 HTS: 26; Apaf-1 inh: inactive; UBC13 inh: inactive; DSG3 Ab inh: inactive; MEKK2wt PB1 HTS: inactive; MEKK2wt confirm: inactive; MEKK2mut confirm: inactive; MEKK3 confirm: inactive

How did NC1=NC[C@H](Cc2ccc(O)cc2)N1CCCCC1CCCCC1 do in these assays?
MEKK3 PB1 HTS: inactive; MEKK2mut PB1 HTS: inactive; Apaf-1 inh: 52.7; UBC13 inh: 73.2; DSG3 Ab inh: inactive; MEKK2wt PB1 HTS: 184.0[inhibitor]; MEKK2wt confirm: inactive; MEKK2mut confirm: inactive; MEKK3 confirm: inactive

How did O=C(N1CCN(c2ccccc2F)CC1)C1(c2cccs2)CCOCC1 do in these assays?
MEKK3 PB1 HTS: 134; MEKK2mut PB1 HTS: inactive; Apaf-1 inh: inactive; UBC13 inh: inactive; DSG3 Ab inh: inactive; MEKK2wt PB1 HTS: inactive; MEKK2wt confirm: inactive; MEKK2mut confirm: inactive; MEKK3 confirm: inactive

How did O=C(CN1CCN(S(=O)(=O)c2ccccc2)CC1)Nc1ccc(Cl)c([N+](=O)[O-])c1 do in these assays?
Apaf-1 inh: inactive; UBC13 inh: inactive; DSG3 Ab inh: inactive

Results for Cc1occc1-c1nnc(SCC(=O)c2ccc(Cl)cc2)n1CC1CCCO1 (stereo unspecified) ?
MEKK3 PB1 HTS: 2.0[inhibitor]; MEKK2mut PB1 HTS: inactive; Apaf-1 inh: inactive; UBC13 inh: inactive; DSG3 Ab inh: inactive; MEKK2wt PB1 HTS: 3.0[inhibitor]; MEKK2wt confirm: inactive; MEKK2mut confirm: inactive; MEKK3 confirm: inactive

Screening data (PubChem)
